Assays:
[1] = Solubility in 0.1 M HCl at pH 2.7; format: physicochemical
In short: (§1)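 Excess or stated amounts of solute were shaken in closed vials of solvent for 24 h at 20 °C, following Higuchi and Connors. For clear solutions, only pH was recorded and solubility was taken as solute added per solvent volume. Turbid samples were filtered through 0.45 µm, the filtrate pH was recorded, and concentration was measured by UV absorption.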

[2] = Solubility in 0.1 M NaOH at pH 13.0; format: physicochemical; in short: as §1
[3] = Solubility in buffer (pH 2) at pH 4.8; format: physicochemical; in short: as §1
[4] = Solubility in buffer (pH 4) at pH 5.4; format: physicochemical; in short: as §1
[5] = Solubility in buffer (pH 6) at pH 9.2; format: physicochemical; in short: as §1
[6] = Solubility in buffer (pH 10) at pH 10.2; format: physicochemical; in short: as §1
[7] = Solubility in buffer of (pH 8) at pH 9.0; format: physicochemical; details: buffer (pH 8); in short: as §1
[8] = Solubility in simulated gastric fluid at pH 3.1; format: physicochemical; in short: as §1
[9] = Solubility in simulated intestinal fluid at pH 10.1; format: physicochemical; in short: as §1
[10] = Partition coefficient (logP); format: physicochemical; details: octanol/water
Histamine H1 receptor = Histamine H1 receptor (Homo sapiens, UniProt P35367); experiment: Binding affinity for H1 histamine receptor expressed in CHO cells; format: cell-based
Sequence of Histamine H1 receptor (P35367 whole entry): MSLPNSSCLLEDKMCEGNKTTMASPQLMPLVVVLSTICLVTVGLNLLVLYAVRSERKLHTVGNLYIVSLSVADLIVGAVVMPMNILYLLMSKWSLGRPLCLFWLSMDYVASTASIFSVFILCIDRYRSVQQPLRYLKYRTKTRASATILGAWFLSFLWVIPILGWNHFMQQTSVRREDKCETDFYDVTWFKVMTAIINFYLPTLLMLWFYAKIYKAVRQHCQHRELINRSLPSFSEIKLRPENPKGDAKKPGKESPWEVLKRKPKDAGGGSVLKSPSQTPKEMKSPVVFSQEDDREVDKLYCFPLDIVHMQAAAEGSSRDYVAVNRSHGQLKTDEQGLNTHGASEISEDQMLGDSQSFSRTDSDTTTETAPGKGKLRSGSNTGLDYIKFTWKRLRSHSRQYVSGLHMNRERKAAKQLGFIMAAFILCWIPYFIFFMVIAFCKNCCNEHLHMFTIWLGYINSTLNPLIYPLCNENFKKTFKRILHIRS

Rattus norvegicus [11] = experiment: Effective dose for inhibition of skin reactions induced by histamine in rat by 2 hr after the subcutaneous administration; format: functional; details: sc
In short: (§2)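 Male Wistar rats (200-240 g) were passively sensitized with intradermal ovalbumin-specific IgE serum; 50 h later histamine (50 µg), serotonin (0.1 µg) and Ascaris allergens (1/2 in saline) were injected intradermally at dorsal sites. Compound was given sc 2 h before challenge, with two observers' scores summed. Histamine and serotonin: inhibition score <4, blockade <3. PCA and Ascaris: score <3. ED50 by Finney's method, five animals per dose.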

Rattus norvegicus [12] = experiment: Effective dose for inhibition of skin reactions induced by serotonin in rat by 2 hr after the subcutaneous administration; format: functional; details: sc; in short: as §2
Rattus norvegicus [13] = experiment: Effective dose for the inhibition of 48/80-induced lethal anaphylactic reaction was determined in rat by 2 hours after oral administration; format: functional
In short: (§3)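 Compound or solvent was given sc 1 h or po 2 h beforehand at 10 mL/kg, dosed as base equivalents from a 0.04-10 mg/kg geometric series, five rats per dose.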

Rattus norvegicus [14] = experiment: Effective dose for blockade of skin reactions induced by passive cutaneous anaphylaxis in rat by 2 hr after the subcutaneous administration; format: functional; details: sc; in short: as §2
Rattus norvegicus [15] = experiment: Effective dose for blockade of skin reactions induced by histamine in rat by 2 hr after the subcutaneous administration; format: functional; details: sc; in short: as §2
Rattus norvegicus [16] = experiment: Effective dose for blockade of skin reactions induced by Ascaris allergens in rat by 2 hr after the subcutaneous administration; format: functional; details: sc; in short: as §2
Rattus norvegicus [17] = experiment: Effective dose for the inhibition of 48/80-induced lethal anaphylactic reaction was determined in rat by 1 hour after subcutaneous administration; format: functional; details: sc; in short: as §3
Canis familiaris [18] = experiment: Onset action against Ascaris allergens induced cutaneous reactions was determined by oral administration at four times the peak effect dose in dog; format: functional, Canis lupus familiaris
In short: (§4)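 Beagle dogs of both sexes, selected for sensitivity to Ascaris allergens (ACF, 1/100 in saline), injected intradermally at three chest sites. Wheal diameter and skin thickness increase were read 15 min after injection, before and 1, 4, 20 and 72 h after oral dosing. Onset and duration were estimated graphically at four times the peak-effect dose.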

Canis familiaris [19] = experiment: Duration of action against Ascaris allergens induced cutaneous reactions was determined by oral administration at four times the peak effect dose in dog; format: functional, Canis lupus familiaris; in short: as §4
[20] = pKa1 value was determined; format: physicochemical; details: read-out: pKa1
[21] = pKa2 value was determined; format: physicochemical
In short: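 logP was measured in octanol/pH 12 buffer; pKa was measured by the Sirius PCA 101 method.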

Cavia porcellus [22] = experiment: Effective dose for blockade of skin reactions induced by histamine in guinea pig by 2 hr after the oral administration
Cavia porcellus [23] = experiment: Effective dose for inhibition of skin reactions induced by histamine in guinea pig by 2 hr after the oral administration
Cavia porcellus [24] = experiment: Effective dose for inhibition of skin reactions induced by substance P in guinea pig by 2 hr after the oral administration
Canis familiaris [25] = experiment: Peak effective dose for inhibition of skin reactions induced by Ascaris allergens in dog by 4 hr after the oral administration; details: Canis lupus familiaris
Cavia porcellus [26] = experiment: Effective dose for inhibition of skin reactions induced by Ascaris allergens in guinea pig by 2 hr after the oral administration
Rattus norvegicus [27] = experiment: Effective dose for the inhibition of 48/80-induced lethal anaphylactic reaction was determined in rat by 2 hour after oral administration; format: functional; in short: as §3
[28] = Solubility in water mg/mL; format: physicochemical; in short: as §1
[29] = Solubility in water at pH 2.0; format: physicochemical; in short: as §1
[30] = Solubility in 0.1 M HCl at pH 1.0; format: physicochemical; in short: as §1
[31] = Solubility in 0.1 M NaOH at pH 12.6; format: physicochemical; in short: as §1
[32] = Solubility in buffer (pH 2) at pH 1.1; format: physicochemical; details: in the assay text read “pH 1.8” for “pH 1.1”; in short: as §1
[33] = Solubility in buffer (pH 4) at pH 2.9; format: physicochemical; in short: as §1
[34] = Solubility in buffer (pH 6) at pH 4.2; format: physicochemical; in short: as §1
[35] = Solubility in buffer (pH 8) at pH 3.8; format: physicochemical; in short: as §1
[36] = Solubility in buffer (pH 10) at pH 4.3; format: physicochemical; in short: as §1
[37] = Solubility in simulated gastric fluid at pH 1.1; format: physicochemical; in short: as §1
[38] = Solubility in simulated intestinal fluid at pH 2.3; format: physicochemical; in short: as §1

Row | Compound | logP [10] | Ki (Histamine H1 receptor) [nM] | ED50 (Rattus norvegicus [11]) [mg/kg] | ED50 (Rattus norvegicus [12]) [mg/kg] | ED50 (Rattus norvegicus [14]) [mg/kg] | ED50 (Rattus norvegicus [15]) [mg/kg] | ED50 (Rattus norvegicus [16]) [mg/kg] | ED50 (Rattus norvegicus [17]) [mg/kg] | Time (Canis familiaris [18]) [h] | Time (Canis familiaris [19]) [h] | pKa [20] | ED50 (Cavia porcellus [22]) [mg/kg] | ED50 (Cavia porcellus [23]) [mg/kg] | ED50 (Cavia porcellus [24]) [mg/kg] | ED50 (Canis familiaris [25]) [mg/kg] | ED50 (Cavia porcellus [26]) [mg/kg] | ED50 (Rattus norvegicus [27]) [mg/kg] | further results
1 | Cl.NC(=O)c1cnc2n1CCc1ccccc1C21CCNCC1 |  |  |  |  |  |  |  |  |  |  |  |  |  |  |  |  |  | solubility [1]: > 20 mg/mL; solubility [2]: 0.93 mg/mL; solubility [3]: > 20 mg/mL; solubility [4]: > 20 mg/mL; solubility [5]: 8.04 mg/mL; solubility [6]: 1.65 mg/mL; solubility [7]: 12.2 mg/mL; solubility [8]: > 20 mg/mL; solubility [9]: 1.69 mg/mL
2 | Cn1ccc2c1CCn1ccnc1C2=C1CCNCC1 | 1.25 | 22 | 0.08 | > 0.16 | 0.08 | 0.13 | 0.13 | 0.028 | <1 | 35 | 9.85 | 0.96 | 0.24 | 1.7 | 0.038 | 8.7 |  | ED50 (Rattus norvegicus [13]): 0.76 mg/kg; Pka2 [21]: 6.52
3 | Cn1ccc2c1C(=O)Cn1ccnc1C2=C1CCNCC1 |  | 12 | 0.55 | > 10 | 0.42 | 0.95 | 2.9 | 0.037 | <1 | 13 |  | 0.08 | 0.02 | > 2.5 | 0.018 | 0.42 | 0.34 | 
4 | Cl.Cl.O=C(O)COCCN1CCN([C@H](c2ccccc2)c2ccc(Cl)cc2)CC1 [LEVOCETIRIZINE DIHYDROCHLORIDE] |  |  | 0.68 | > 10 | 2.7 | 0.68 | 3.6 |  | <1 | 30 |  | 0.14 | 0.046 | > 2.5 | 0.14 | > 2.5 | 1.2 | 
5 | CCOC(=O)N1CCC(=C2c3ccc(Cl)cc3CCc3cccnc32)CC1 [LORATADINE] |  |  | 0.89 | 6.2 | 1.6 | 1.8 | 2.7 | 0.29 | <1 | 33 |  | 0.32 | 0.08 | 2.2 | 0.2 | 0.42 | 0.22 | 
6 | Cl.Cl.NC(=O)c1cnc2n1CCc1ccccc1C21CCNCC1 [VAPITADINE DIHYDROCHLORIDE] | 1.18 | 19 | 0.51 | > 10 | 2.3 | 1.4 | 2.7 | 0.056 | <1 | 21 | 9.88 | 0.14 | 0.1 | 1.6 | 0.024 | 1.2 | 1.2 | solubility [28]: > 20 mg/mL; solubility [29]: > 20 mg/mL; solubility [30]: > 20 mg/mL; solubility [31]: 3.09 mg/mL; solubility [32]: > 20 mg/mL; solubility [33]: > 20 mg/mL; solubility [34]: > 20 mg/mL; solubility [35]: > 20 mg/mL; solubility [36]: > 20 mg/mL; solubility [37]: > 20 mg/mL; solubility [38]: > 20 mg/mL; pKa ([21]; read-out: pKa2): 3

Reference: ChEMBL document CHEMBL1142741, “Norpiperidine imidazoazepines as a new class of potent, selective, and nonsedative H1 antihistamines” (J Med Chem, 2005)
